We go through 14 molecules from article PMC4143156 (Journal of immunology (Baltimore, Md. : 1950), 2008).

Where two headings read alike, the source gives them in different places.

One assay deals with water soluble DQ2 (sDQ2) (Homo sapiens, UniProt P01909+P01920, A45G/A70V/D89A/E106A/E77G/E98D/H199R/L107V/N214S/P84L/P87L/T103K/T109R/T172A/T60S/V78E/V99I/Y58L/Y62S/Y69I/Y79F). It counts as binding. To be noted: ratio of t1/2 without DM to t1/2 with 6 μM DM; sDQ2 complexes.
The target of assay [1] is water soluble DR3 (sDR3) (Homo sapiens, UniProt P01903+P01911, A100K/A102G/A103R/A169T/F55Y/I96L/K41T/L162R/M171V/P40S/Q125H/Q178H/Q39Y/R42S/S66N/T106N/W38E/Y61H). Format: binding. To be noted: ratio of t1/2 without DM to t1/2 with 6 μM DM; sDR3 complex; listed as DR3-CLIP1. In short, it runs like this:
(§1)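 Incubated at 37°C, pH 5.0 citrate phosphate, ±6 μM soluble DM, with 35 μM competitor MT 65kDa 3-13; stopped with cold pH 7.2 buffer. Released peptides were quantified by MALDI-TOF MS against added isotopic indicator peptides.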

Assay [2] concerns water soluble DR3 (sDR3). It counts as binding, human. To be noted: pH 5, without DM. In short, it runs like this: as §1
Assay [3] addresses Water soluble DQ2 (sDQ2), thrombin-cleaved (human). The experiment in a line: peptide dissociation followed by MALDI-TOF MS.
For assay [4], the target named is Water soluble DR3 (sDR3), thrombin-cleaved (human). The experiment in a line: peptide dissociation followed by MALDI-TOF MS.
Assay [5] deals with HLA-DQ2 (DQA1*0501, DQB1*0201) (Homo sapiens, UniProt P01909+P01920, A45G/A70V/D89A/E106A/E77G/E98D/H199R/L107V/N214S/P84L/P87L/T103K/T109R/T172A/T60S/V78E/V99I/Y58L/Y62S/Y69I/Y79F). The conditions noted are these: DQ2 affinity purified from B-LCL; ref [3],[4]; cited from earlier work.
Assay [6] addresses HLA-DQ2 (DQA1*0501, DQB1*0201) (human (endogenous in B-LCL)). Nature of the assay: affinity purification with mass spectrometry.
The target is the same in assay [7]. Nature of the assay: affinity purification with mass spectrometry. This is another data set of the same source.
Assay [8] deals with HLA-DR3 (DRA1*0101, DRB1*0301) (human (endogenous in B-LCL)). The experiment in a line: affinity purification with mass spectrometry.

Regarding RDSGPVSKMRMATPLLMQAGAGSLVPR [CLIP1], the “DM-mediated increase in dissociation” value on water soluble DQ2 (sDQ2) stood at 16x; at water soluble DR3 (sDR3) [1], 246x. Moreover, the “Faster spontaneous release from DR3 compared to CLIP1 and CLIP2 from sDQ2” value in the assay with water soluble DR3 (sDR3) [2] came out at 2 fold.
As to “CLIP1 released peptide of sDQ2-CLIP1 and sDR3-CLIP1”, the t1/2 of DM-mediated dissociation (6 μM DM) stood at 9 h in assay [3] and 0.25 h in [4]. Further, the t1/2 of spontaneous dissociation is 144 h in [3] and 61.5 h in [4].
In assay [3], “CLIP1 M91A released peptide of sDQ2-CLIP1 M91A” displayed a t1/2 of DM-mediated dissociation (6 μM DM) of 0.7 h and a t1/2 of spontaneous dissociation of 13.1 h.
For RDSGMATPLLMQALPM GALGAGSLVPR [CLIP2], the “DM-mediated increase in dissociation” value at water soluble DQ2 (sDQ2) worked out at 28x. For the same molecule, the “IC50 values/affinity for DQ2 compared to conventional CLIP (CLIP1) peptides” value in [5] is “lower”.
On to “RDSGPVSKARMATPLLMQAGAGSLVPR [CLIP1 M91A]”, for which the “DM-mediated increase in dissociation” value at water soluble DQ2 (sDQ2) was 19x.
On to “RDSGPVSKPRMATPLLMQAGAGSLVPR [CLIP1 M91P]”, for which, on water soluble DQ2 (sDQ2), the “DM-mediated increase in dissociation” value came to 11x.
With CLIP2 released peptide of sDQ2-CLIP2, in assay [3], the t1/2 of DM-mediated dissociation (6 μM DM) was determined as 5 h and the t1/2 of spontaneous dissociation came to 142 h.
For “CLIP1 M91P released peptide of sDQ2-CLIP1 M91P”, in that order: 8.9 h and 93.6 h.
MATPLLMQALPMGALP [Ii93-108]: the pmol of peptide eluted from 50 μg of affinity-purified class II in [6] is 156 pmol; in assay [7] it was 159 pmol.
On to PKPPKPVSKMRMATPLLMQALP [Ii82-103], for which the pmol of peptide eluted from 50 μg of affinity-purified class II stood at 36.8 pmol in [6], 16.5 pmol in assay [7] and 113 pmol in assay [8].
In the case of LPKPPKPVSKMRMATPLLMQALP [Ii81-103], the pmol of peptide eluted from 50 μg of affinity-purified class II in [6] is 71.1 pmol; in assay [7], 79.5 pmol.
For MATPLLMQALPMGALPQ [Ii93-109], the pmol of peptide eluted from 50 μg of affinity-purified class II in assay [6] is 3.8 pmol.
In assay [8], LPKPPKPVSKMRMATPLLMQALPM [Ii81-104] returned a pmol of peptide eluted from 50 μg of affinity-purified class II of 42.4 pmol.
Turning to LPKPPKPVSKMRMATPLLMQA [Ii81-101], the pmol of peptide eluted from 50 μg of affinity-purified class II turned out to be 88.4 pmol in assay [6], 31.5 pmol in assay [7] and 106 pmol in assay [8].
